Measurements from ChEMBL document CHEMBL1124366, “Synthesis and biological properties of N63-carboxamides of teicoplanin antibiotics. Structure-activity relationships” (J Med Chem, 1989).
In brackets after ≈: the same amount, converted by molar mass.

Legend:
Format in all cases: functional
[1] = test system: Staphylococcus epidermidis; assay: In vitro minimum inhibitory concentration against Staphylococcus epidermis ATCC 12228
Streptococcus pyogenes [2] = assay: In vitro minimum inhibitory concentration against Streptococcus pyogenes C 203
Enterococcus faecalis = assay: In vitro minimum inhibitory concentration against Streptococcus faecalis ATCC 7080
Staphylococcus aureus = assay: In vitro minimum inhibitory concentration against Staphylococcus aureus Tour
Streptococcus pyogenes [3] = assay: In vivo effective dose given perorally to mice infected with Streptococcus pyogenes C 203; conditions: po
How it was run: (§1)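 Mice (five per treatment group, five groups) infected intraperitoneally with about 10⁵ cells of Strep. pyogenes C 203, about 100× the LD50. ED50 (mg/kg) was calculated from the percentage of mice surviving at each dose on day 7.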

Streptococcus pyogenes [4] = assay: Subcutaneously administration into mice infected with Streptococcus pyogenes C 203; conditions: sc; how it was run: as §1
Streptococcus pneumoniae = assay: In vitro minimum inhibitory concentration against Streptococcus pneumoniae UC41
Escherichia coli = assay: In vitro minimum inhibitory concentration against Escherichia coli SKF 12140
Proteus vulgaris = assay: In vitro minimum inhibitory concentration against Proteus vulgaris X 19 ATCC 881

Row | SMILES | MIC [1] | MIC (Streptococcus pyogenes [2]) | MIC (Enterococcus faecalis) | MIC (Staphylococcus aureus) | ED50 (Streptococcus pyogenes [3]) | ED50 (Streptococcus pyogenes [4]) | MIC (Streptococcus pneumoniae) | MIC (Escherichia coli) | MIC (Proteus vulgaris)
1 | CCCCN(CCCC)CCCNC(=O)[C@H]1NC(=O)[C@H]2NC(=O)[C@H](NC(=O)[C@@H]3NC(=O)[C@H]4NC(=O)[C@@H](Cc5ccc(c(Cl)c5)Oc5cc3cc(c5O[C@@H]3O[C@@H](CO)[C@@H](O)[C@H](O)[C@@H]3NC(=O)CCCCCCC(C)C)Oc3ccc(cc3Cl)[C@H]2O[C@@H]2O[C@@H](CO)[C@@H](O)[C@H](O)[C@@H]2NC(C)=O)NC(=O)[C@H](N)c2ccc(O)c(c2)Oc2cc(O)cc4c2)c2ccc(O)c(c2)-c2c(O[C@H]3O[C@H](CO)[C@@H](O)[C@@H](O)[C@@H]3O)cc(O)cc21 | 0.06 µg/mL (≈ 0.0293 µM) | 0.06 µg/mL (≈ 0.0293 µM) | 0.12 µg/mL (≈ 0.0586 µM) | 0.25 µg/mL (≈ 0.122 µM) | 300 mg/kg | 0.1 mg/kg | 0.06 µg/mL (≈ 0.0293 µM) | – | –
2 | COC(=O)CNC(=O)[C@H]1NC(=O)[C@H]2NC(=O)[C@H](NC(=O)[C@@H]3NC(=O)[C@H]4NC(=O)[C@@H](Cc5ccc(c(Cl)c5)Oc5cc3cc(c5O)Oc3ccc(cc3Cl)[C@H]2O[C@@H]2O[C@@H](CO)[C@@H](O)[C@H](O)[C@@H]2NC(C)=O)NC(=O)[C@H](N)c2ccc(O)c(c2)Oc2cc(O)cc4c2)c2ccc(O)c(c2)-c2c(O)cc(O)cc21 | 0.06 µg/mL (≈ 0.0407 µM) | 0.25 µg/mL (≈ 0.17 µM) | 0.5 µg/mL (≈ 0.339 µM) | 0.25 µg/mL (≈ 0.17 µM) | – | 7 mg/kg | 2 µg/mL (≈ 1.36 µM) | > 128 µg/mL | > 128 µg/mL
3 | CCN(CC)CCCNC(=O)[C@H]1NC(=O)[C@H]2NC(=O)[C@H](NC(=O)[C@@H]3NC(=O)[C@H]4NC(=O)[C@@H](Cc5ccc(c(Cl)c5)Oc5cc3cc(c5O)Oc3ccc(cc3Cl)[C@H]2O[C@@H]2O[C@@H](CO)[C@@H](O)[C@H](O)[C@@H]2NC(C)=O)NC(=O)[C@H](N)c2ccc(O)c(c2)Oc2cc(O)cc4c2)c2ccc(O)c(c2)-c2c(O)cc(O)cc21 | 0.06 µg/mL (≈ 0.0396 µM) | 0.12 µg/mL (≈ 0.0792 µM) | 0.25 µg/mL (≈ 0.165 µM) | 0.12 µg/mL (≈ 0.0792 µM) | – | 0.95 mg/kg | 0.5 µg/mL (≈ 0.33 µM) | 64 µg/mL (≈ 42.3 µM) | 128 µg/mL (≈ 84.5 µM)
4 | CC(=O)N[C@@H]1[C@H](O[C@@H]2c3ccc(c(Cl)c3)Oc3cc4cc(c3O[C@@H]3O[C@@H](CO)[C@@H](O)[C@H](O)[C@@H]3NC(=O)CCCCCCC(C)C)Oc3ccc(cc3Cl)C[C@H]3NC(=O)[C@H](N)c5ccc(O)c(c5)Oc5cc(O)cc(c5)[C@H](NC3=O)C(=O)N[C@H]4C(=O)N[C@H]3C(=O)N[C@@H]2C(=O)N[C@H](C(=O)N2CCSCC2)c2cc(O)cc(O[C@H]4O[C@H](CO)[C@@H](O)[C@@H](O)[C@@H]4O)c2-c2cc3ccc2O)O[C@@H](CO)[C@@H](O)[C@@H]1O | 0.25 µg/mL (≈ 0.127 µM) | 0.06 µg/mL (≈ 0.0305 µM) | 0.12 µg/mL (≈ 0.0611 µM) | 0.12 µg/mL (≈ 0.0611 µM) | 220 mg/kg | 0.08 mg/kg | 0.12 µg/mL (≈ 0.0611 µM) | – | –
5 | CC(=O)N[C@@H]1[C@H](O[C@@H]2c3ccc(c(Cl)c3)Oc3cc4cc(c3O[C@@H]3O[C@@H](CO)[C@@H](O)[C@H](O)[C@@H]3NC(=O)CCCCCCC(C)C)Oc3ccc(cc3Cl)C[C@H]3NC(=O)[C@H](N)c5ccc(O)c(c5)Oc5cc(O)cc(c5)[C@H](NC3=O)C(=O)N[C@H]4C(=O)N[C@H]3C(=O)N[C@@H]2C(=O)N[C@H](C(=O)NCCN2CCOCC2)c2cc(O)cc(O[C@H]4O[C@H](CO)[C@@H](O)[C@@H](O)[C@@H]4O)c2-c2cc3ccc2O)O[C@@H](CO)[C@@H](O)[C@@H]1O | 0.12 µg/mL (≈ 0.0602 µM) | 0.06 µg/mL (≈ 0.0301 µM) | 0.12 µg/mL (≈ 0.0602 µM) | 0.12 µg/mL (≈ 0.0602 µM) | 300 mg/kg | 0.08 mg/kg | 0.12 µg/mL (≈ 0.0602 µM) | – | –
6 | CC(=O)N[C@@H]1[C@H](O[C@@H]2c3ccc(c(Cl)c3)Oc3cc4cc(c3O[C@@H]3O[C@@H](CO)[C@@H](O)[C@H](O)[C@@H]3NC(=O)CCCCCCC(C)C)Oc3ccc(cc3Cl)C[C@H]3NC(=O)[C@H](N)c5ccc(O)c(c5)Oc5cc(O)cc(c5)[C@H](NC3=O)C(=O)N[C@H]4C(=O)N[C@H]3C(=O)N[C@@H]2C(=O)N[C@H](C(=O)N2CCN(C)CC2)c2cc(O)cc(O[C@H]4O[C@H](CO)[C@@H](O)[C@@H](O)[C@@H]4O)c2-c2cc3ccc2O)O[C@@H](CO)[C@@H](O)[C@@H]1O | 0.12 µg/mL (≈ 0.0612 µM) | 0.06 µg/mL (≈ 0.0306 µM) | 0.06 µg/mL (≈ 0.0306 µM) | 0.12 µg/mL (≈ 0.0612 µM) | 115 mg/kg | < 0.03 mg/kg | 0.12 µg/mL (≈ 0.0612 µM) | – | –
7 | CC(=O)N[C@@H]1[C@H](O[C@@H]2c3ccc(c(Cl)c3)Oc3cc4cc(c3O[C@@H]3O[C@@H](CO)[C@@H](O)[C@H](O)[C@@H]3NC(=O)CCCCCCC(C)C)Oc3ccc(cc3Cl)C[C@H]3NC(=O)[C@H](N)c5ccc(O)c(c5)Oc5cc(O)cc(c5)[C@H](NC3=O)C(=O)N[C@H]4C(=O)N[C@H]3C(=O)N[C@@H]2C(=O)N[C@H](C(=O)N(C)C)c2cc(O)cc(O[C@H]4O[C@H](CO)[C@@H](O)[C@@H](O)[C@@H]4O)c2-c2cc3ccc2O)O[C@@H](CO)[C@@H](O)[C@@H]1O | 0.25 µg/mL (≈ 0.131 µM) | 0.06 µg/mL (≈ 0.0315 µM) | 0.12 µg/mL (≈ 0.0629 µM) | 0.12 µg/mL (≈ 0.0629 µM) | 139 mg/kg | 0.08 mg/kg | 0.06 µg/mL (≈ 0.0315 µM) | – | –
